# Assay outcomes (PubChem)
# NTR1 agonist: agonists of human NTR1, primary screen, imaging, U2OS cells, beta-arrestin-GFP, high content | Neurotensin receptor type 1 (Homo sapiens), P30989 | NTR1-U2OS beta-arrestin-GFP spot imaging, agonist mode | activation, % at 20 µM | 330,000 tested, 0.17% active;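 active = activation at or above 40% of the spot to cytoplasm intensity ratio, with at least 20 cells analyzed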;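 note: 0% = DMSO without peptide and 100% = 100 nM NTR1 peptide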
# Target sequence (P30989 whole entry, looked up): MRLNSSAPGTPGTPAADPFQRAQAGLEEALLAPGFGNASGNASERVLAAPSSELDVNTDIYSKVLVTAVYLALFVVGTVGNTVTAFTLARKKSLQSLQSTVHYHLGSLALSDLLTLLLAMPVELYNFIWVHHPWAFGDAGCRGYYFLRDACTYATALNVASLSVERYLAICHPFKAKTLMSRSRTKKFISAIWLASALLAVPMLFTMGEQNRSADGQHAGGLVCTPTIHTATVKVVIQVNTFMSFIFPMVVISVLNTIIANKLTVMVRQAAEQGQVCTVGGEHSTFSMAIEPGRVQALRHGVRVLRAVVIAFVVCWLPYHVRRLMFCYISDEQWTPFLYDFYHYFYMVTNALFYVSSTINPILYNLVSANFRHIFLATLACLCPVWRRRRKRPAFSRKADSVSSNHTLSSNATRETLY
# PLC-beta3 inh: human PLC-beta3 inhibitors, primary screen, biochemical, fluorescence; Purified PLC-beta3, fluorogenic substrate; inhibition, % at 12.2 µM; 370,000 tested, 0.18% active; in the data active = inhibition above about 11%;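 note: 0% = median of compound wells on plate and 100% = full blocker control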
# Arr AP2 block: inhibitors of beta-arrestin/AP2 binding, primary screen, biochemical, GPCR trafficking, flow cytometry; beta-arrestin 1 C-terminal peptide binding to AP2 beta2-adaptin appendage (human); FITC-arrestin peptide / GST-AP2 beads; AP2 beta2 appendage carries R879A mutation; inhibition, % at 10 µM; 340,000 tested, 0.31% active; AID 504490, 2011;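 active = inhibition above a set limit, near 3 SD of compounds lacking own fluorescence, cut at about 54% in these data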;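 note: plate controls were DMSO wells for no effect and 5 µM unlabelled arrestin peptide for full effect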
#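 Test system: GST-tagged AP2 beta2-adaptin appendage (R879A) on 4 µm glutathione beads; also added: fluorescein-tagged arrestin peptide at 50 nM final; timing: 12 min plus 1 h, RT; signal: flow cytometry, FL1 (488/535 nm); read-out: percent drop in bead-associated FITC signal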
# PLCg1 inh: PLC-gamma1 enzyme inhibitors, primary screen, biochemical, fluorescence, purified enzyme | 1-phosphatidylinositol 4,5-bisphosphate phosphodiesterase gamma-1 (Homo sapiens), P19174 | fluorogenic substrate | inhibition, % at 12.2 µM | 370,000 tested, 0.84% active | AID 720700, 2013; in the data active = inhibition above about 9.5%
# Arr-AP2 CP1: inhibitors of arrestin peptide binding to AP2, confirmation, biochemical, cherry pick 1, flow cytometry beads | GST-AP2 beads, FITC arrestin peptide binding; GST-fused beta2-adaptin appendage, R879A mutant | 1,300 tested, 2% active | shares compounds with Arr AP2 block | inhibition, % at 10 µM;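 active = inhibition above a set limit, roughly 3 SD of non-fluorescent compound noise, cut at about 38% in these data; inactive = inhibition at or below that limit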;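 note: loss of bead fluorescence from 50 nM FITC arrestin peptide bound to appendage; 0% = negative control wells and 100% = excess unlabelled arrestin peptide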
# GST-FITC bead: GST-fluorescein capture on glutathione beads, confirmation, artefact control for arrestin-AP2 inhibitor project, biochemical, cherry pick 1, flow cytometry; shares compounds with Arr AP2 block; GST-fluorescein binding to GSH beads, fluorescence, counter-screen; inhibition, % at 10 µM; 1,300 tested, 2% active; AID 588338, 2011;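 active = inhibition above 50%, about 3 SD of the inhibition seen with non-fluorescent compounds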;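 note: fluorescein maleimide labelled GST captured on 4 micron glutathione beads; higher means more loss of bead fluorescence from quenching or blocked binding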
# The depositor's hits bear a star; i = inactive; / = no result given. An excerpt weighted towards active compounds, which were near 1.3% of everything screened.
SMILES,NTR1 agonist,PLC-beta3 inh,Arr AP2 block,PLCg1 inh,Arr-AP2 CP1,GST-FITC bead
COc1cc(OC)cc(C(=O)NCC(=O)OCc2nc3ccccc3s2)c1,1.0,-10.8,55.4*,-2.7,1.2,5.0
COCc1cc(N2CCN(C(=O)OC(C)(C)C)C[C@H]2C)ccc1N1CC[C@H](O)C1,/,-7.0,/,-7.7,/,/
CCCN(CC1CC1)c1c2c(nc3ncnn13)CCCC2,/,-0.9,/,-5.2,/,/
COc1ccc(C)cc1N(C(=O)c1snc(C(N)=O)c1N)C(C(=O)NC1CCCCC1)c1ccc(C)o1 (stereo not drawn),8.2,-28.5,72.0*,-16.7,2.3,-1.5
COc1ccc(S(=O)(=O)NC2CCCC2)cc1Br,1.3,-1.4,-4.4,0.3,/,/
CC(=O)c1cc(-c2ccc(Oc3ccccc3)cc2)c(=O)n2c1CCC2,/,-27.8,/,-19.0,/,/
CC(OC(=O)c1nn(C(C)C)c(=O)c2ccccc12)C(=O)Nc1ncc(Cl)cc1Cl (stereo not drawn),1.5,5.8,61.0*,6.6,-8.8,1.4
Nc1n[nH]c(N)c1N=Nc1cccc(F)c1,-1.0,2.4,-2.1,-0.4,/,/
O=C(c1ccc(S(=O)(=O)NCc2ccco2)cc1)N1CCN(c2ccc(F)cc2)CC1,0.6,-4.0,58.9*,4.3,4.6,-10.0
COc1ccc(CC2(CO)CCN(Cc3ccc(OC(F)(F)F)cc3)CC2)cc1,1.1,-5.9,20.3,1.6,/,/
CCOCCCNC(=O)C1(O)c2ccccc2NC(=O)N1c1ccc(C)c(C)c1 (stereo not drawn),0.6,3.1,2.6,6.8,/,/
CCOC(=O)C1CCN(c2cc3c(cc2NC(=O)c2ccc(F)cc2)n(C)c(=O)n3C)CC1,10.4,-89.6,36.1,-56.5,-8.6,-4.6
N#Cc1cccc(C(c2nnnn2C2CCCC2)N2CCC(Cc3ccccc3)CC2)c1 (stereo not drawn),5.8,2.4,69.2*,5.4,-12.1,0.2
O=C(CCn1c(=S)[nH]c2ccccc2c1=O)Nc1ccc(F)cc1,2.4,-6.0,74.4*,-1.2,13.8,83.8*
COc1ccc(NC(=O)CC(C)CC(=O)NCc2ccccc2)c(OC)c1 (stereo not drawn),-0.9,-5.9,61.5*,0.9,0.1,0.4
COc1cc(C(=O)NNC(=O)c2cccc(Cl)c2)ccc1OCC(=O)N1CCOCC1,0.3,-4.2,-6.9,-1.7,/,/
O=C(COC(=O)c1ccc(S(=O)(=O)NCc2ccco2)cc1)Nc1ccccc1,1.8,-0.8,3.6,0.7,/,/
CCOC(=O)C1CCN(c2cc3c(cc2NC(=O)c2ccccc2OCC)n(C)c(=O)n3C)CC1,4.7,-29.6,10.3,-16.5,6.1,-3.6
CCn1cc(/C=C(\NC(=O)c2ccccc2)C(=O)N2CCOCC2)c2ccccc21,-0.5,-13.3,55.3*,-2.2,3.0,-2.6
CCN(CC)c1ccc(NC(=O)CN2C(=O)CSc3ncccc32)c(C)c1,2.6,-0.6,1.4,-1.3,/,/
Cn1nnnc1NCc1ccc(Cl)cc1,0.6,-4.7,57.1*,3.5,-1.4,-10.5
CCOC(=O)C1=C(COC(=O)Cc2ccccc2F)NC(=O)NC1C (stereo not drawn),0.6,-9.2,15.8,-1.0,-5.0,-9.7
O=C1C[C@H](C(=O)Nc2ccc(Cl)cc2)[C@@H](c2ccccc2)O1,/,0.5,/,0.8,/,/
COC(=O)Cc1c(C)c2ccc(O)c(CN3CCCC(C)C3)c2oc1=O (stereo not drawn),0.3,i,104.9*,i,-3.2,-4.3
CCC1Sc2ccccc2N(CC(=O)NCc2ccccc2OC)C1=O (stereo not drawn),0.5,1.5,16.2,1.8,/,/
SMILES,NTR1 agonist,PLC-beta3 inh,Arr AP2 block,PLCg1 inh,Arr-AP2 CP1,GST-FITC bead
CCOc1ccc(/C=N/NC(=O)Cc2csc(Nc3cccc(C(F)(F)F)c3)n2)cc1,19.6,-2.1,85.5*,1.0,8.5,2.4
COc1ccc(C2CC(=O)C(c3ccc(C(F)(F)F)cc3)=CN2Cc2ccccc2)cc1 (stereo not drawn),/,-31.4,/,-18.1,/,/
CCn1c(=O)n(CC)c2cc(N3CCCC3)c(NC(=O)c3cccc(OC)c3)cc21,1.2,-110.4,4.1,-77.4,1.7,5.0
O=C(O)c1ccc(NC2=C/C(=N/S(=O)(=O)c3cccs3)c3ccccc3C2=O)cc1,/,6.5,/,8.3,/,/
CCN(CC(=O)Nc1c(F)cccc1F)C(=O)/C=C/c1ccc2ccccc2n1,-0.2,-20.8,60.0*,-10.8,22.0,5.0
CCCCNC(=S)N/N=C/c1ccc(OCC(=O)Nc2c(C)cc(C)cc2C)c(OC)c1,6.8,-1.3,102.9*,3.5,1.6,-2.4
COC(=O)CSc1nc(SCc2ccc(C)cc2)nc2c1CCCC2,3.9,1.8,99.4*,2.9,-7.2,6.3
O=C(CSc1cccc[n+]1[O-])NC(=O)c1ccc(OC(F)F)cc1,0.9,-3.6,54.3*,-2.3,-9.4,-2.1
O=C(Nc1ccc2nc(-c3ccco3)c(-c3ccco3)nc2c1)NC1CC1,1.0,/,58.0*,/,30.3,26.6
O=C1c2ccccc2NC(c2cnc3ccccc3n2)N1O (stereo not drawn),0.8,-24.0,94.5*,-22.2,-1.5,-14.1
CC(OC(=O)c1ccc(Cl)nc1)C(=O)NCc1ccc2c(c1)OCO2 (stereo not drawn),2.2,-9.7,61.3*,-1.4,8.7,-0.1
CCOC(=O)Cn1c(=NC(=O)c2cccs2)sc2cc(C(=O)OC)ccc21,-1.1,-7.0,106.4*,-4.8,-4.9,/
O=c1oc2ccccc2c2c1C(c1ccc(Cl)cc1)Nc1ccc3ccccc3c1-2 (stereo not drawn),3.3,-31.1,84.7*,-23.2,-5.4,-1.0
COc1cc2c(cc1NC(=O)CSc1ccccn1)oc1ccccc12,10.1,1.7,18.5,-3.2,/,/
O=C(O)c1cccc(NC(CNS(=O)(=O)c2ccc(Cl)cc2)c2ccccc2)c1 (stereo not drawn),0.5,-9.1,4.9,-4.6,/,/
O=C(NCCCN1CCN(c2cccc(Cl)c2)CC1)C1CCC(=O)N1Cc1ccccc1Cl (stereo not drawn),/,3.8,4.4,0.7,5.8,-10.6
COc1ccc(NC(=O)CCC(=O)N(Cc2ccc(OC)c(OC)c2)c2nccs2)c(OC)c1,3.3,2.0,56.2*,2.7,-1.4,-3.2
COC(=O)Cc1ccc(NC(=S)N2CCCCC2C)cc1 (stereo not drawn),1.9,3.8,57.0*,-0.8,-10.3,3.3
CN(Cc1ccccc1)S(=O)(=O)c1cccc(C(=O)OCc2ccccc2Cl)c1,/,0.8,/,2.9,/,/
CCOC(=O)N(C)[C@H]1C[C@H]2c3[nH]c4c(-c5ccc6c(c5)OCO6)cccc4c3CCN2C(=O)[C@H]1[C@H](C)O,/,-19.3,/,-16.1,/,/
